The nature of data set [1]: Cytotoxicity in human HCT116 cells by SRB assay. The note with it: HCT-116. In kind it is functional, cell-based. Background: In SRB staining, fixed cells bind dye roughly in proportion to their protein.
In the next data set the test system is C6. Kind of data set: Neuroprotective activity in rat C6 cells assessed as induction of NGF release at 20 uM after 24 hrs by ELISA. In kind it is functional. The procedure, abridged:
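C6 glioma cells seeded at 1 × 10^5 cells/well. After 24 h, treated with compound at 20 μM in serum-free DMEM for a further 24 h. NGF secreted into the conditioned medium quantified by ELISA and expressed as % of untreated control (100%). 6-Shogaol positive control. Means ± SD of three independent experiments run in triplicate.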

The subject of the next data set is SK-MEL-2. Description: Cytotoxicity in human SK-MEL-2 cells by SRB assay. In kind it is functional, cell-based.
Data set [2] can be described thus: Cytotoxicity in rat C6 cells assessed as cell viability at 20 uM after 24 hrs by MTT assay. In kind it is cell-based. To be noted: read-out: Activity. The procedure, abridged: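 C6 glioma cells seeded at 1 × 10^5 cells/well. After 24 h, switched to serum-free DMEM with compound at 20 μM for a further 24 h. Viability by MTT, expressed as % of untreated control. Means ± SD of three independent experiments.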
On the technique in general: Formazan colour is commonly taken as a measure of viable cells.

For another data set, the system named is BV-2. Kind of data set: Antiinflammatory activity in mouse BV2 cells assessed as inhibition of LPS-induced NO production after 24 hrs by Griess assay. In kind it is functional, cell-based. The procedure, abridged:
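BV2 microglia seeded at 4 × 10^4 cells/well, given compound at various concentrations with LPS (100 ng/mL), incubated 24 h. Nitrite in the medium read with Griess reagent (0.1% N-1-naphthylethylenediamine dihydrochloride, 1% sulfanilamide in 5% phosphoric acid, equal volume of supernatant), absorbance at 570 nm after 10 min. Sodium nitrite standard curve. IC50 derived. L-NMMA positive control.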
In general terms: Nitrite, measured by Griess reagent, commonly stands in for NO production.

The subject of a further data set is A549. Description: Cytotoxicity in human A549 cells by SRB assay. In kind it is functional, cell-based.
Data set [3] in a line: Cytotoxicity in human SKOV3 cells by SRB assay. In kind it is functional, cell-based. To be noted: SK-OV-3.

The structures appear in SMILES notation. The source made the active and inactive calls. No cut-off for these calls is given here.

As usually defined, the IC50 is the concentration that inhibits the measured activity by half. Low readings indicate greater potency, high ones weaker potency.

`CC(C)[C@@]12CC[C@@H]3[C@@]4(C)CCC[C@@](C)(C(=O)O)[C@@H]4CC(=O)[C@]3(O)[C@@H]1O2`: the IC50 (in data set [1]; in the data set on SK-MEL-2; with A549; in data set [3]) was greater than 10 µM in each case. In the data set with C6, the Activity is 155%. Also, in data set [2], the viability at 24 h, 20 µM stood at 91.4%. Besides, the inhibition result in the data set with BV-2 is “inactive”.
On to `CC(C)(O)[C@]12O[C@H]1C[C@@H]1[C@@]3(C)CCC[C@@](C)(C(=O)O)[C@@H]3CC[C@@]13O[C@H]32`, for which the IC50 (in data set [1]; with SK-MEL-2; with A549; in data set [3]) was greater than 10 µM in each case. The inhibition entry with BV-2 was “inactive”.
With `CC(C)c1ccc2c(c1)[C@@H](O)C[C@H]1[C@](C)(C(=O)O)CCC[C@]21C`, the IC50 (in data set [1]; in the data set with SK-MEL-2; with A549; in data set [3]) was greater than 10 µM throughout. Further, the Activity in the data set with C6 was 165.1%. In addition, the viability at 24 h, 20 µM in data set [2] came to 96.2%. In addition, the inhibition entry with BV-2 is “inactive”.
On to `CC(C)(O)[C@]12O[C@H]1C[C@H]1C(=CC[C@@H]3[C@]1(C)CCC[C@@]3(C)C(=O)O)[C@H]2O`, for which the IC50 (in data set [1]; in the data set with SK-MEL-2; in the data set with A549; in data set [3]) was greater than 10 µM in each case. In the data set on C6, the Activity was determined as 158.6%. Also, the viability at 24 h, 20 µM in data set [2] amounted to 92.5%. Besides, the inhibition entry in the data set on BV-2 is “inactive”.
On to `CO[C@H]1C(=O)C2=C[C@@](O)(C(C)C)CC[C@@H]2[C@@]2(C)CCC[C@@](C)(C(=O)O)[C@H]12`, for which the IC50 (in data set [1]; in the data set on SK-MEL-2; in the data set with A549; in data set [3]) was greater than 10 µM each time. The Activity in the data set with C6 was determined as 170.2%. Further, the viability at 24 h, 20 µM in data set [2] turned out to be 96.2%. Moreover, the inhibition entry in the data set on BV-2 was “inactive”.
Consider `CC(C)[C@]12O[C@H]1C[C@H]1C(=CC[C@@H]3[C@]1(C)CCC[C@@]3(C)C(=O)O)[C@H]2O`, for which the IC50 (in data set [1]; with SK-MEL-2; with A549; in data set [3]) was greater than 10 µM each time. Further, the Activity in the data set with C6 is given as 193.9%. Besides, the viability at 24 h, 20 µM in data set [2] was determined as 73.1%. Also, the inhibition entry in the data set on BV-2 is “inactive”.
For the compound `CC(C)(O)[C@]12O[C@H]1C[C@@H]1[C@@]3(C)CCC[C@@](C)(C(=O)O)[C@@H]3CC[C@@]1(O)[C@H]2O`, the IC50 (in data set [1]; with SK-MEL-2; with A549; in data set [3]) was greater than 10 µM in each case. Further, in the data set on BV-2, the inhibition entry was “inactive”.
As for `CC(=O)OC[C@]1(C)CCC[C@]2(C)c3ccc(C(C)(C)O)cc3CC[C@@H]12`, the IC50 (in data set [1]; in the data set on SK-MEL-2; in the data set on A549; in data set [3]) was greater than 10 µM each time. For the same compound, in the data set with C6, the Activity amounted to 171.3%. In data set [2], the viability at 24 h, 20 µM stood at 85.5%. In the data set on BV-2, the inhibition entry was “inactive”.
In the case of `CC(C)c1ccc2c(c1)[C@H](O)C[C@H]1[C@](C)(C(=O)O)CCC[C@]21C`, the IC50 (in data set [1]; with SK-MEL-2; in the data set with A549; in data set [3]) was greater than 10 µM throughout. Besides, the Activity with C6 turned out to be 204.3%. For the same compound, the viability at 24 h, 20 µM in data set [2] was found to be 101%. Further, the inhibition entry in the data set on BV-2 is “inactive”.
Consider `CC(C)[C@]12O[C@H]1C[C@@H]1[C@@]3(C)CCC[C@@](C)(C(=O)O)[C@@H]3CC[C@@]1(O)[C@H]2O`, for which the IC50 (in data set [1]; in the data set with SK-MEL-2; in the data set on A549; in data set [3]) was greater than 10 µM in each case. For the same compound, the inhibition result with BV-2 was “inactive”.
As for `CC(C)[C@@]12C=C3[C@H](O)C[C@H]4[C@](C)(C(=O)O)CCC[C@]4(C)[C@]3(CC1)OO2`, the IC50 (in data set [1]; with SK-MEL-2; in the data set with A549; in data set [3]) was greater than 10 µM throughout. In the data set with C6, the Activity was found to be 154.3%. In data set [2], the viability at 24 h, 20 µM stood at 127%. Also, the inhibition result in the data set with BV-2 was “inactive”.
Consider `CC(C)[C@]12C=C3[C@H](O)C[C@H]4[C@](C)(C(=O)O)CCC[C@]4(C)[C@@]3(CC1)OO2`, for which the IC50 (in data set [1]; in the data set with SK-MEL-2; with A549; in data set [3]) was greater than 10 µM each time. The inhibition entry in the data set with BV-2 is “inactive”.
On to `CO[C@@]1(C(C)C)C=C2C(=O)C[C@@H]3[C@](C)(CCC[C@@]3(C)C(=O)O)[C@H]2CC1`, for which the IC50 (in data set [1]; in the data set on SK-MEL-2; in the data set on A549; in data set [3]) was greater than 10 µM in each case. In addition, the inhibition result in the data set on BV-2 is “inactive”.
For the compound `CC(C)(O)c1ccc2c(c1)C(=O)C[C@H]1[C@](C)(C(=O)O)CCC[C@]21C`, the IC50 (in data set [1]; in the data set with SK-MEL-2; in the data set with A549; in data set [3]) was greater than 10 µM in each case. In addition, in the data set on C6, the Activity stood at 161.7%. Moreover, the viability at 24 h, 20 µM in data set [2] was 94.6%. Also, the inhibition result in the data set on BV-2 is “inactive”.
As for `CC(C)(O)c1ccc2c(c1)CC[C@H]1[C@](C)(C(=O)O)CCC[C@]21C`, the IC50 (in data set [1]; in the data set on SK-MEL-2; with A549; in data set [3]) was greater than 10 µM each time. The Activity in the data set on C6 is 152.9%. For the same compound, the viability at 24 h, 20 µM in data set [2] was 94.3%. Moreover, the inhibition result in the data set with BV-2 was “inactive”.
Take `CC(C)c1ccc2c(c1)[C@H](O)C[C@H]1[C@](C)(COC(=O)CCC(=O)O)CCC[C@]21C` [ABIESADINE F]: the IC50 (in data set [1]; with SK-MEL-2; with A549; in data set [3]) was greater than 10 µM throughout. Moreover, the Activity in the data set on C6 worked out at 142.2%. Moreover, in data set [2], the viability at 24 h, 20 µM was determined as 98.2%. Besides, the inhibition result in the data set with BV-2 is “inactive”.
For `CC(C)c1ccc2c(c1)[C@H](O)C[C@H]1C(C)(C)CCC[C@]21C`, the IC50 (in data set [1]; with SK-MEL-2; in the data set on A549; in data set [3]) was greater than 10 µM throughout. Also, in the data set on BV-2, the inhibition entry was “inactive”.
As for `COc1cc([C@@H]2c3cc4c(cc3[C@@H](O[C@@H]3O[C@@H]5CO[C@@H](C)O[C@H]5[C@H](O)[C@H]3O)[C@H]3COC(=O)[C@H]23)OCO4)cc(OC)c1O` [ETOPOSIDE], the IC50 in data set [1] worked out at 1 µM; with SK-MEL-2 it was 1.5 µM; in the data set on A549, 1.4 µM; in data set [3], 2.6 µM.
Regarding `CO[C@]12C(=O)C[C@@H]3[C@](C)(CCC[C@@]3(C)C(=O)O)[C@H]1CC[C@@]1(C(C)C)O[C@@H]21`, the IC50 (in data set [1]; with SK-MEL-2; in the data set on A549; in data set [3]) was greater than 10 µM each time. The inhibition result with BV-2 is “inactive”.
For `CC(C)[C@]12O[C@H]1CC1=C(CC[C@H]3[C@](C)(C(=O)O)CCC[C@]13C)[C@H]2O`, the IC50 (in data set [1]; with SK-MEL-2; in the data set on A549; in data set [3]) was greater than 10 µM throughout. Further, the inhibition entry with BV-2 is “inactive”.

The values above are taken from ChEMBL document CHEMBL3797062, “Diterpenes from the Trunk of Abies holophylla and Their Potential Neuroprotective and Anti-inflammatory Activities” (J Nat Prod, 2016).
